{
  "source": "ChEMBL document CHEMBL2034835",
  "about": "“A solvent free, four-component synthesis and 1,3-dipolar cycloaddition of 4(H)-pyrans with nitrile oxides: synthesis and discovery of antimycobacterial activity of enantiomerically pure 1,2,4-oxadiazoles” (2012)",
  "data": [
    {"test_system": "Mycobacterium tuberculosis", "assay": "(§1) Antitubercular activity against Mycobacterium tuberculosis H37Rv after 28 days by agar dilution method", "format": "functional", "conditions": "not given", "procedure,_shortened": "(§2)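 Agar dilution, following NCCLS guidance, on Middlebrook 7H11 with OADC supplement containing ten-fold serial dilutions of drug. H37Rv inoculum was taken from fresh 7H11/OADC slants, adjusted to 1 mg/mL wet weight in 0.05% Tween 80 saline and diluted 10^-2 to about 10^7 cfu/mL. 5 µL was spotted per tube and incubated at 37 °C for 28 days. MIC is the lowest concentration giving complete growth inhibition.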", "units": {"MIC": "µM"}, "values": [
      {"smiles": "C[C@H](c1ccccc1)N1CC2=C(OC(N)=C(c3nc(-c4ccc(Cl)cc4)no3)C2c2ccccc2Cl)/C(=C/c2ccccc2Cl)C1", "note": "(stereo in doubt; 10f)", "MIC": 0.15},
      {"smiles": "C[C@H](c1ccccc1)N1CC2=C(OC(N)=C(c3nc(-c4ccccc4)no3)C2c2ccccc2)/C(=C/c2ccccc2)C1", "note": "(stereo in doubt; 9a)", "MIC": 11.07},
      {"smiles": "Cc1ccc(/C=C2\\CN([C@H](C)c3ccccc3)CC3=C2OC(N)=C(c2nc(-c4ccc(Cl)cc4)no2)C3c2ccc(C)cc2)cc1", "note": "(stereo in doubt; 9d)", "MIC": 2.49},
      {"smiles": "C[C@H](c1ccccc1)N1CC2=C(OC(N)=C(c3nc(-c4ccc(Cl)cc4)no3)C2c2ccccc2)/C(=C/c2ccccc2)C1", "note": "(stereo in doubt; 10b)", "MIC": 2.6},
      {"smiles": "C[C@H](c1ccccc1)N1CC2=C(OC(N)=C(c3nc(-c4ccccc4)no3)C2c2ccc(Cl)cc2Cl)/C(=C/c2ccc(Cl)cc2Cl)C1", "note": "(stereo in doubt; 10g)", "MIC": 0.57},
      {"smiles": "C[C@H](c1ccccc1)N1CC2=C(OC(N)=C(c3nc(-c4ccccc4)no3)C2c2ccccc2)/C(=C/c2ccccc2)C1", "note": "(stereo in doubt; 10a)", "MIC": 2.76},
      {"smiles": "C[C@H](c1ccccc1)N1CC2=C(OC(N)=C(c3nc(-c4ccc(Cl)cc4)no3)C2c2ccccc2Cl)/C(=C/c2ccccc2Cl)C1", "note": "(stereo in doubt; 9f)", "MIC": 0.6},
      {"smiles": "C[C@H](c1ccccc1)N1CC2=C(OC(N)=C(c3nc(-c4ccccc4)no3)C2c2cccc3ccccc23)/C(=C/c2cccc3ccccc23)C1", "note": "(stereo in doubt; 9i)", "MIC": 18.8},
      {"smiles": "Cc1ccc(/C=C2\\CN([C@H](C)c3ccccc3)CC3=C2OC(N)=C(c2nc(-c4ccc(Cl)cc4)no2)C3c2ccc(C)cc2)cc1", "note": "(stereo in doubt; 10d)", "MIC": 0.64},
      {"smiles": "C[C@H](c1ccccc1)N1CC2=C(OC(N)=C(c3nc(-c4ccc(Cl)cc4)no3)C2c2cccc3ccccc23)/C(=C/c2cccc3ccccc23)C1", "note": "(stereo in doubt; 10j)", "MIC": 4.48},
      {"smiles": "C[C@H](c1ccccc1)N1CC2=C(OC(N)=C(c3nc(-c4ccc(Cl)cc4)no3)C2c2ccc(Cl)cc2Cl)/C(=C/c2ccc(Cl)cc2Cl)C1", "note": "(stereo in doubt; 10h)", "MIC": 0.07},
      {"smiles": "C[C@H](c1ccccc1)N1CC2=C(OC(N)=C(c3nc(-c4ccc(Cl)cc4)no3)C2c2ccc(Cl)cc2Cl)/C(=C/c2ccc(Cl)cc2Cl)C1", "note": "(stereo in doubt; 9h)", "MIC": 0.27},
      {"smiles": "C[C@H](c1ccccc1)N1CC2=C(OC(N)=C(c3nc(-c4ccc(Cl)cc4)no3)C2c2ccccc2)/C(=C/c2ccccc2)C1", "note": "(stereo in doubt; 9b)", "MIC": 5.22},
      {"smiles": "Cc1ccc(/C=C2\\CN([C@H](C)c3ccccc3)CC3=C2OC(N)=C(c2nc(-c4ccccc4)no2)C3c2ccc(C)cc2)cc1", "note": "(stereo in doubt; 10c)", "MIC": 5.28},
      {"smiles": "C[C@H](c1ccccc1)N1CC2=C(OC(N)=C(c3nc(-c4ccccc4)no3)C2c2ccccc2Cl)/C(=C/c2ccccc2Cl)C1", "note": "(stereo in doubt; 10e)", "MIC": 0.63},
      {"smiles": "C[C@H](c1ccccc1)N1CC2=C(OC(N)=C(c3nc(-c4ccccc4)no3)C2c2cccc3ccccc23)/C(=C/c2cccc3ccccc23)C1", "note": "(stereo in doubt; 10i)", "MIC": 4.71}
    ]},
    {"test_system": "Mycobacterium tuberculosis", "assay": "as §1", "format": "functional", "conditions": "Mycobacterium tuberculosis, H37Rv, 672 h; read-out: MIC", "procedure,_shortened": "as §2", "units": {"MIC": "µM"}, "values": [
      {"smiles": "C[C@H](c1ccccc1)N1CC2=C(OC(N)=C(c3nc(-c4ccccc4)no3)C2c2ccccc2Cl)/C(=C/c2ccccc2Cl)C1", "note": "(stereo in doubt; 9e)", "MIC": 1.23},
      {"smiles": "NNC(=O)c1ccncc1", "note": "[ISONIAZID]", "MIC": 0.36},
      {"smiles": "Cc1ccc(/C=C2\\CN([C@H](C)c3ccccc3)CC3=C2OC(N)=C(c2nc(-c4ccccc4)no2)C3c2ccc(C)cc2)cc1", "note": "(stereo in doubt; 9c)", "MIC": 10.5},
      {"smiles": "C[C@H](c1ccccc1)N1CC2=C(OC(N)=C(c3nc(-c4ccccc4)no3)C2c2ccc(Cl)cc2Cl)/C(=C/c2ccc(Cl)cc2Cl)C1", "note": "(stereo in doubt; 9g)", "MIC": 1.11},
      {"smiles": "C[C@H](c1ccccc1)N1CC2=C(OC(N)=C(c3nc(-c4ccc(Cl)cc4)no3)C2c2cccc3ccccc23)/C(=C/c2cccc3ccccc23)C1", "note": "(stereo in doubt; 9j)", "MIC": 8.94},
      {"smiles": "CO[C@H]1/C=C/O[C@@]2(C)Oc3c(C)c(O)c4c(O)c(c(/C=N/N5CCN(C)CC5)c(O)c4c3C2=O)NC(=O)/C(C)=C\\C=C\\[C@H](C)[C@H](O)[C@@H](C)[C@@H](O)[C@@H](C)[C@H](OC(C)=O)[C@@H]1C", "note": "[RIFAMPIN]", "MIC": 0.12},
      {"smiles": "CC[C@@H](CO)NCCN[C@@H](CC)CO", "note": "[ETHAMBUTOL]", "MIC": 7.64}
    ]},
    {"test_system": "Mycobacterium tuberculosis", "assay": "Ratio of rifampicin MIC to compound MIC for Mycobacterium tuberculosis H37Rv", "format": "functional", "conditions": "not given", "values": [
      {"smiles": "C[C@H](c1ccccc1)N1CC2=C(OC(N)=C(c3nc(-c4ccc(Cl)cc4)no3)C2c2ccc(Cl)cc2Cl)/C(=C/c2ccc(Cl)cc2Cl)C1", "note": "(stereo in doubt; 10h)", "Ratio": 1.7}
    ]},
    {"test_system": "Mycobacterium tuberculosis", "assay": "Ratio of isoniazid MIC to compound MIC for Mycobacterium tuberculosis H37Rv", "format": "functional", "conditions": "not given", "values": [
      {"smiles": "C[C@H](c1ccccc1)N1CC2=C(OC(N)=C(c3nc(-c4ccc(Cl)cc4)no3)C2c2ccc(Cl)cc2Cl)/C(=C/c2ccc(Cl)cc2Cl)C1", "note": "(stereo in doubt; 10h)", "Ratio": 5.1}
    ]},
    {"test_system": "Mycobacterium tuberculosis", "assay": "Ratio of ciprofloxacin MIC to compound MIC for Mycobacterium tuberculosis H37Rv", "format": "functional", "conditions": "not given", "values": [
      {"smiles": "C[C@H](c1ccccc1)N1CC2=C(OC(N)=C(c3nc(-c4ccc(Cl)cc4)no3)C2c2ccc(Cl)cc2Cl)/C(=C/c2ccc(Cl)cc2Cl)C1", "note": "(stereo in doubt; 10h)", "Ratio": 67.3}
    ]},
    {"test_system": "Mycobacterium tuberculosis", "assay": "Ratio of ethambutol MIC to compound MIC for Mycobacterium tuberculosis H37Rv", "format": "functional", "conditions": "not given", "values": [
      {"smiles": "C[C@H](c1ccccc1)N1CC2=C(OC(N)=C(c3nc(-c4ccc(Cl)cc4)no3)C2c2ccc(Cl)cc2Cl)/C(=C/c2ccc(Cl)cc2Cl)C1", "note": "(stereo in doubt; 10h)", "Ratio": 109}
    ]}
  ]
}
